Calls of active or inactive are those of the source. The rule behind the calls is not given here.
Assays:
HMEC [1] = test: Cytotoxicity against human HMEC cells after 72 hrs by MTT assay; format: cell-based
HL-60 [2] = test: Induction of DNA damage in human HL60 cells assessed as increased histone H2AX expression after 1 hr by agarose gel electrophoresis; format: functional, cell-based
HMEC [3] = test: Selectivity ratio of IC50 for human HMEC cells to IC50 for KB cells
HL-60 [4] = test: Induction of apoptosis in human HL60 cells assessed as DNA ladder formation at 2.5 to 10 uM using Annexin-V/PI double-staining by flow cytometric analysis; format: functional, cell-based; details: TDE = time-dependent effect
Outline: (§1)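 HL60 cells were treated with 2.5, 5.0, 7.5 or 10.0 μM for 24 h for DNA ladder analysis, representative of three experiments. Apoptotic fractions were measured after 2.5–10 μM for 24 h, or 10 μM over a time course, by Annexin/PI staining and flow cytometry (early plus late apoptotic cells), as mean ± SD of three experiments.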

HCT-116 [5] = test: Induction of apoptosis in human HCT116 cells assessed as activation of caspase 8 at 2.5 to 10 uM after 24 hrs by Western blotting; format: functional, cell-based
Outline: (§2)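 Cells (2×10^5/mL) were exposed to 2.5–10 μM for 24 h, then whole-cell lysates were made. Pro-/cleaved caspase-3, caspase-8, pro-/cleaved caspase-9, PARP (116 kDa full length, 85 kDa fragment) and Bid were probed by Western blot with ECL detection.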

[6] = molecular target: DNA topoisomerase 2-alpha (Homo sapiens) (UniProt P11388); test: Induction of human topoisomerase 2alpha-mediated poststrand-passage DNA cleavage after 6 mins by agarose gel electrophoresis
Chain of DNA topoisomerase 2-alpha (Homo sapiens) (P11388 whole entry): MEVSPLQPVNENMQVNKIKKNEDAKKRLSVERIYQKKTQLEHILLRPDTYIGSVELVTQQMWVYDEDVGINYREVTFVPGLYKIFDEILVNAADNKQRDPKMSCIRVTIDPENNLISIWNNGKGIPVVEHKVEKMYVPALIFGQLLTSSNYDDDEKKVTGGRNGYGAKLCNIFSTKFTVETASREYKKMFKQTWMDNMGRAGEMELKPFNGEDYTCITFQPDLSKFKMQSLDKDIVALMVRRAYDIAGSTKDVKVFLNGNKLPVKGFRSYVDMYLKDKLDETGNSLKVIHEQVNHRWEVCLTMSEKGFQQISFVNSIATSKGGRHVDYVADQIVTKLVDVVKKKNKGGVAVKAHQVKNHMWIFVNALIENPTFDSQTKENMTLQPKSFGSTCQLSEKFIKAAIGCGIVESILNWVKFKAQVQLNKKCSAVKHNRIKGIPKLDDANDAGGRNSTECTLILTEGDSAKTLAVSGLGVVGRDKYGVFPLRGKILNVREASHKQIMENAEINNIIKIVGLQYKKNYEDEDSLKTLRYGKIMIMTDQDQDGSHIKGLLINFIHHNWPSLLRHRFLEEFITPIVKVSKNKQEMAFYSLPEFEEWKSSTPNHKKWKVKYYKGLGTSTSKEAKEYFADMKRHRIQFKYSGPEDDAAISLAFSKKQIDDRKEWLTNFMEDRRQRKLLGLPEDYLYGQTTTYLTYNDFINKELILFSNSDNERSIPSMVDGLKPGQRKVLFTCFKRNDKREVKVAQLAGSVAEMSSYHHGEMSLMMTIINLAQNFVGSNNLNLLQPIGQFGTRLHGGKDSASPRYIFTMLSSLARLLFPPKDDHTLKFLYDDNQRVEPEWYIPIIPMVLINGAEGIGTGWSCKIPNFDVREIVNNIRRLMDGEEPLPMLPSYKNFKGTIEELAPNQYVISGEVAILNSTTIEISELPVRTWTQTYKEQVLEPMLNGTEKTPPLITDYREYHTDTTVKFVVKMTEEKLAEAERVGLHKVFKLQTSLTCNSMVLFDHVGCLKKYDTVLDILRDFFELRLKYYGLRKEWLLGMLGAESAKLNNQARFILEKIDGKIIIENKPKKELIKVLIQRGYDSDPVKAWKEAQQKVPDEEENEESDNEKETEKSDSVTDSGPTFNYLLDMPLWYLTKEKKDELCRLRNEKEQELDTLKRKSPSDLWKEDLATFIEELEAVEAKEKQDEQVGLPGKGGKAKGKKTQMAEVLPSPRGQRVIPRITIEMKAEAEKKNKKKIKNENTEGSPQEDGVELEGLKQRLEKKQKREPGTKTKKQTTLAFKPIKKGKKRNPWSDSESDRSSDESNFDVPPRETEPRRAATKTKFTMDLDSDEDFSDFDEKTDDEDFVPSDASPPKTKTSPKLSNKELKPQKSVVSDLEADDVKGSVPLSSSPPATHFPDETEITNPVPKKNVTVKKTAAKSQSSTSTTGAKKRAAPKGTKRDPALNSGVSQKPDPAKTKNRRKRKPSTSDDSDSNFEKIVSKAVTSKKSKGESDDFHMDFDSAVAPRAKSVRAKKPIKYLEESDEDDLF
Outline: (§3)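 Supercoiled pBR322 (0.25 μg) was incubated with 6 units of topo II in cleavage buffer containing 5 mM MgCl2 at 37 °C for 6 min; the post-strand-passage reactions also received 1 mM APPNHP. Reactions were stopped with SDS and proteinase K, digested at 50 °C for 30 min, heated to 70 °C, and run on 1% agarose gels.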

HL-60 [7] = test: Induction of DNA damage in human HL60 cells assessed as increased histone H2AX expression at 20 uM agarose gel electrophoresis; format: functional, cell-based; details: TDE = time-dependent effect
[8] = molecular target: DNA topoisomerase 2-alpha (Homo sapiens) (UniProt P11388); test: Inhibition of human topoisomerase 2alpha-mediated unwinding of linearized pBR322 assessed as DNA intercalation at 2 to 50 uM
Outline: (§4)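 Unwinding (intercalation) test: EcoRI-linearized pBR322 (0.1 μg) incubated with compound and 2 units T4 DNA ligase in ligase buffer at 22 °C for 30 min. Stopped at 60 °C for 10 min, compound removed by phenol extraction, ligation products resolved on agarose gel.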

HMEC [9] = test: Selectivity ratio of IC50 for human HMEC cells to IC50 for MKN45 cells
HMEC [10] = test: Selectivity ratio of IC50 for human HMEC cells to IC50 for Bel7402 cells
[11] = molecular target: DNA topoisomerase 2-alpha (Homo sapiens) (UniProt P11388); test: Inhibition of human topoisomerase 2alpha-mediated relaxation of supercoiled pBR322 DNA after 30 mins by agarose gel electrophoresis
Outline: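 Supercoiled pBR322 (0.25 μg) incubated with 0.75 unit topo IIα at 37 °C for 30 min. SDS stop. Supercoiled and relaxed forms resolved on 1% agarose/TAE, ethidium bromide stain.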

HMEC [12] = test: Selectivity ratio of IC50 for human HMEC cells to IC50 for SKOV3 cells
HL-60 [13] = test: Cytotoxicity against human HL60 cells after 72 hrs by MTT assay; format: functional, cell-based; details: HL-60, 72 h
Outline: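 Cells were treated in triplicate with graded concentrations for 72 h at 37 °C and read by MTT. IC50 is the concentration giving 50% growth inhibition, derived by the Logit method from at least three independent experiments and given as mean ± SD.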

HMEC [14] = test: Selectivity ratio of IC50 for human HMEC cells to IC50 for HL60 cells
HL-60 [15] = test: Induction of apoptosis in human HL60 cells assessed as DNA ladder formation at 10 uM after 1.5 to 24 hrs using Annexin-V/PI double-staining by flow cytometric analysis; format: functional, cell-based; outline: as §1
KB = test: Cytotoxicity against vincristine-resistant human KB cells over expressing P-glycoprotein after 72 hrs by SRB assay; format: functional, cell-based
Outline: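 Adherent human tumour lines were seeded and exposed in triplicate to graded compound concentrations at 37 °C for 72 h. Growth was read by sulforhodamine B staining. IC50 (50% growth inhibition) was obtained by the Logit method from at least three independent experiments and reported as mean ± SD.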

HCT-116 [16] = test: Induction of apoptosis in human HCT116 cells assessed as accumulation at S phase at 5 uM after 24 hrs using PI staining based flow cytometric analysis (reference value: 27%)
HMEC [17] = test: Selectivity ratio of IC50 for human HMEC cells to IC50 for SGC7901 cells
HCT-116 [18] = test: Induction of apoptosis in human HCT116 cells assessed as increase in cleaved caspase 3 levels after 24 hrs by Western blotting; format: functional, cell-based; outline: as §2
[19] = molecular target: DNA topoisomerase 2-alpha (Homo sapiens) (UniProt P11388); test: Induction of human topoisomerase 2alpha-mediated prestrand-passage DNA cleavage after 6 mins by agarose gel electrophoresis; outline: as §3
HL-60 [20] = test: Induction of apoptosis in human HL60 cells assessed as increase in cleaved caspase 3 levels after 24 hrs by Western blotting; format: functional, cell-based; outline: as §2
MCF7 = test: Selectivity ratio of IC50 for human HMEC cells to IC50 for MCF7 cells
HMEC [21] = test: Selectivity ratio of IC50 for human HMEC cells to IC50 for Rh30 cells
HL-60 [22] = test: Induction of apoptosis in human HL60 cells assessed as decrease in procaspase 3 expression after 24 hrs by Western blotting; format: functional, cell-based; outline: as §2
HL-60 [23] = test: Induction of apoptosis in human HL60 cells assessed as DNA ladder formation after 24 hrs using Annexin-V/PI double-staining by flow cytometric analysis; format: functional, cell-based; outline: as §1
HL-60 [24] = test: Induction of apoptosis in human HL60 cells assessed as DNA ladder formation at 2.5 to 10 uM after 24 hrs using Annexin-V/PI double-staining by flow cytometric analysis; format: functional; outline: as §1
HMEC [25] = test: Selectivity ratio of IC50 for human HMEC cells to IC50 for A431 cells
HL-60 [26] = test: Induction of apoptosis in human HL60 cells assessed as increase in cleaved PARP levels after 24 hrs by Western blotting; format: functional, cell-based; outline: as §2
[27] = molecular target: DNA topoisomerase 2-alpha (Homo sapiens) (UniProt P11388); test: Inhibition of human topoisomerase 2alpha-mediated unwinding of linearized pBR322 assessed as DNA intercalation at 8 to 200 uM; outline: as §4
HL-60 [28] = test: Induction of apoptosis in human HL60 cells assessed as activation of caspase 8 at 2.5 to 10 uM after 24 hrs by Western blotting; format: functional, cell-based; outline: as §2
[29] = molecular target: DNA topoisomerase 2-alpha (Homo sapiens) (UniProt P11388); test: Inhibition of human topoisomerase 2alpha-mediated decatenation of kDNA after 30 mins by agarose gel electrophoresis in presence of ATP
Outline: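 Decatenation of 0.25 μg kDNA by 0.75 unit topo IIα at 37 °C for 30 min. Stopped with SDS. Run on 1% agarose in TAE at 4 V/cm for 2 h and stained with ethidium bromide.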

HL-60 [30] = test: Induction of apoptosis in human HL60 cells assessed as activation of caspase 9 at 10 uM after 24 hrs by Western blotting preincubated for 2 hrs with 20 uM caspase 9 inhibitor Z-LEHD-FMK; format: functional, cell-based
Outline: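 HL60 cells were pretreated with 20 μM Z-IETD-FMK, Z-LEHD-FMK or Z-VAD-FMK, then cultured with 10 μM compound for 24 h. Cleaved PARP and caspases were probed by Western blot. Three independent experiments were run.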

COC1O[C@H](C)[C@@H](C)c2c(C)c3c(c(O)c21)[C@@H]1O[C@H](C)[C@@H](C)c2c(C)c(O)c([C@H]4O[C@H](C)[C@@H](C)c5c(C)c(O)cc(O)c54)c(c21)O3 (some centres not stated) [TRICITRINOL B]
IC50 (HMEC [1]): 7.89 µM | Activity (HL-60 [2]): Dose-dependent effect | Ratio IC50 (HMEC [3]): 2 | Activity (HL-60 [4]): tde | Activity (HCT-116 [5]): Active | Activity [6]: Dose-dependent effect | Activity (HL-60 [7]): tde | inhibition [8]: Active | Ratio IC50 (HMEC [9]): 2 | Ratio IC50 (HMEC [10]): 2 | inhibition [11]: Dose-dependent effect | Ratio IC50 (HMEC [12]): 2 | IC50 (HL-60 [13]): 3.2 µM | Ratio IC50 (HMEC [14]): 2 | Activity (HL-60 [15]): Active | IC50 (KB): 4.6 µM | Activity (HCT-116 [16]): 20.42% | Ratio IC50 (HMEC [17]): 2 | Activity (HCT-116 [18]): Dose-dependent effect | Activity [19]: Dose-dependent effect | Activity (HL-60 [20]): Dose-dependent effect | Ratio IC50 (MCF7): 2 | Ratio IC50 (HMEC [21]): 2 | Activity (HL-60 [22]): Dose-dependent effect | Activity (HL-60 [23]): Dose-dependent effect | Activity (HL-60 [24]): 10% | Ratio IC50 (HMEC [25]): 2 | Activity (HL-60 [26]): Dose-dependent effect | inhibition [27]: Active | Activity (HL-60 [28]): Active | inhibition [29]: Dose-dependent effect | Activity (HL-60 [30]): Active
